Measurements taken from ChEMBL document CHEMBL4014309, “Development of an Acrylate Derivative Targeting the NLRP3 Inflammasome for the Treatment of Inflammatory Bowel Disease” (J Med Chem, 2017).
Active and inactive are the calls of the source. The calls are words filed in the database; no cut-off is given here.

Legend:
[1] = Cysteamine reactivity in PBS assessed as free compound level at pH 7.4 measured after 30 mins by DTNB reagent based RP-UHPLC analysis
Procedure, shortened: (§1)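 The compound was reacted with excess cysteamine in pH 7.4 phosphate buffer with CH3CN cosolvent at 37 °C. Remaining compound was followed by UHPLC over 4 h, sampled at 30 min, 60 min and 4 h, and expressed as percent of starting concentration.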

[2] = Cysteamine reactivity in PBS assessed as free compound level at pH 7.4 measured after 60 mins by DTNB reagent based RP-UHPLC analysis; procedure, shortened: as §1
[3] = Cytotoxicity against human THP1 cells assessed as reduction in cell viability after 72 hrs by MTT assay; type: cell-based; settings: THP-1 cells, read-out: TC50
Procedure, shortened: (§2)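 Human THP-1 cells were exposed to 0.1–100 µM for 72 h, and viability was read by MTT. TC50 is the concentration that cuts viability by 50%; percent viable cells at 100 µM is also reported. Mean ± SEM of ≥3 experiments.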

[4] = Cytotoxicity against human THP1 cells assessed as cell viability at 100 uM after 72 hrs by MTT assay; type: cell-based; settings: THP-1 cells, read-out: Activity; procedure, shortened: as §2
[5] = biological target: NACHT, LRR and PYD domains-containing protein 3 (Homo sapiens) (UniProt Q96P20); test: Inhibition of NLRP3 in PMA-differentiated and LPS-primed human THP1 cells assessed as decrease in ATP-induced pyroptosis measured as LDH activity at 10 uM preincubated for 1 hr followed by ATP addition measured after 1 hr by colorimetric assay relative to control
NACHT, LRR and PYD domains-containing protein 3 (Homo sapiens), sequence (Q96P20 whole entry, the tested form may be a part): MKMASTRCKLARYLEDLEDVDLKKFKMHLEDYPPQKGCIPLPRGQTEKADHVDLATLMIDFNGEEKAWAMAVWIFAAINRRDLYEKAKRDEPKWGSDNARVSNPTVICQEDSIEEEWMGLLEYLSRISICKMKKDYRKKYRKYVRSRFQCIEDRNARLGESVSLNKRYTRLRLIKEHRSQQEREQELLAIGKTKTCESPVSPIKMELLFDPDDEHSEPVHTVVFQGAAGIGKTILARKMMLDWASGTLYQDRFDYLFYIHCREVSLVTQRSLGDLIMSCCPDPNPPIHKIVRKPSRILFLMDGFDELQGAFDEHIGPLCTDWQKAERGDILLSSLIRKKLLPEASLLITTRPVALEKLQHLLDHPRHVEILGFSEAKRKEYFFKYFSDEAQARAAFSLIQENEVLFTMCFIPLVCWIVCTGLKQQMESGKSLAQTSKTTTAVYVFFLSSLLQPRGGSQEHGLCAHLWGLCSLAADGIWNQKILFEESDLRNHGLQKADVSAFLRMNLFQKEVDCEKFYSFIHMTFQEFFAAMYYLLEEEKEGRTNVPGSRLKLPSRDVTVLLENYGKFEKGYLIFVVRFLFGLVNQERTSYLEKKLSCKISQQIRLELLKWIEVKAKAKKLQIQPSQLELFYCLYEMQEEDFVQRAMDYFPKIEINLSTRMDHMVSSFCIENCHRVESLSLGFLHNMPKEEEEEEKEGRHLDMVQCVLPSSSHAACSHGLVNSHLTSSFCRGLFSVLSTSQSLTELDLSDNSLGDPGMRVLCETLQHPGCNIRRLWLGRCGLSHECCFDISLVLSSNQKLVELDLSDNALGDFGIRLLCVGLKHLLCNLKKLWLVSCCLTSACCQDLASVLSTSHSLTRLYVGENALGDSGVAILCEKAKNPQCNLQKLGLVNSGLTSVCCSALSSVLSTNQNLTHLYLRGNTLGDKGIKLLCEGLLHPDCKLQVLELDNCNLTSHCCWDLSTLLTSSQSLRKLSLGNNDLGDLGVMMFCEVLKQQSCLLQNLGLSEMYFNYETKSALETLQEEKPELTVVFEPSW
Procedure, shortened: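 THP-1 cells were PMA-differentiated and LPS-primed, then pretreated with vehicle or compound (10 µM, 1 h). Pyroptosis was triggered with ATP (5 mM). LDH in supernatant was measured colorimetrically 1 h after ATP and expressed as percent decrease versus vehicle, mean ± SEM of ≥3 experiments.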

Mus musculus = species on record: Mus musculus; test: Inhibition of NF-kB signaling pathway in C57BL/6 mouse bone marrow derived macrophages assessed as reduction in LPS-induced IL-6 gene expression at 10 to 100 uM preincubated for 30 mins followed by LPS stimulation measured after 4 hrs by qRT-PCR analysis
Procedure, shortened: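 C57BL/6 bone marrow macrophages, differentiated with 20% L-cell medium, were preincubated with compound for 30 min. They were then left untreated or given LPS (1 ng/mL, 4 h). Tnfa, Il6 and Il1b expression was measured by quantitative RT-PCR as 2^-ΔΔCt.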

[6] = biological target: NACHT, LRR and PYD domains-containing protein 3 (Homo sapiens) (UniProt Q96P20); test: Inhibition of recombinant YFP-tagged NLRP3 (unknown origin) expressed in HEK293 cells co-expressing luciferase at 10 to 100 uM after 24 hrs by BRET assay; type: cell-based
Procedure, shortened: (§3)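 HEK293 cells stably expressing YFP-NLRP3-Luc were grown in DMEM with 10% FCS, plated on poly-L-lysine, and exposed to compound or vehicle (15 h per methods; 24 h per figure legend). Cells were washed, then BRET was read after adding coelenterazine-H (5 µM). Kinetics used nigericin (10 µM) in vehicle or high-K+ (140 mM) buffer. Slopes of three phases were taken; mean ± SEM, n = 5–12.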

[7] = biological target: NACHT, LRR and PYD domains-containing protein 3 (Homo sapiens) (UniProt Q96P20); test: Inhibition of recombinant YFP-tagged NLRP3 (unknown origin) expressed in HEK293 cells co-expressing luciferase assessed as reduction in nigericin-induced intracellular K+ decrease-mediated conformational changes in protein at 10 to 100 uM measured after 24 hrs by BRET assay; type: cell-based; procedure, shortened: as §3
[8] = biological target: NACHT, LRR and PYD domains-containing protein 3 (Homo sapiens) (UniProt Q96P20); test: Inhibition of recombinant YFP-tagged NLRP3 (unknown origin) expressed in HEK293 cells co-expressing luciferase assessed as initial conformational changes in protein by measuring increase in nigericin-induced decrease in intracellular K+ level at 10 to 100 uM measured after 24 hrs by BRET assay; type: cell-based; procedure, shortened: as §3
[9] = Drug metabolism in Sprague-Dawley rat ileum tract assessed as 2-(2-chlorobenzyl)acrylic acid level at 12.5 mg as suspension in olive oil measured after 2 hrs by UHPLC-M; type: ADME; settings: in vivo
Duodenum = test: Drug metabolism in Sprague-Dawley rat duodenum assessed as 2-(2-chlorobenzyl)acrylic acid level at 12.5 mg as suspension in olive oil measured after 2 hrs by UHPLC-MS analysis; type: ADME, tissue-based; settings: in vivo
Jejunum = test: Drug metabolism in Sprague-Dawley rat jejunum assessed as 2-(2-chlorobenzyl)acrylic acid level at 12.5 mg as suspension in olive oil measured after 2 hrs by UHPLC-M; type: ADME, tissue-based; settings: in vivo
Liver [10] = test: Drug metabolism in Sprague-Dawley rat liver microsomes assessed as formation of 2-(2-chlorobenzyl)acrylic acid at 100 uM at <1 min in presence of NADPH by UHPLC-MS analysis; type: ADME, microsome
Liver [11] = test: Drug metabolism in Sprague-Dawley rat liver microsomes assessed as formation of 2-(2-chlorobenzyl)acrylic acid at 100 uM up to 2 hrs in absence of NADPH by UHPLC-MS analysis; type: ADME, microsome
Rattus norvegicus [12] = test: Antiinflammatory activity in DNBS-induced Sprague-Dawley rat colitis model assessed as reduction in DNBS-induced spleen weight increase by measuring increase in spleen weight at 12.5 mg/kg/day, ig administered as suspension in olive oil for 6 days simulatneously with 6 days of DNBS-challenge measured daily during compound dosing (reference value: 39.3%); type: functional; set-up: scale not given: the % may be the effect or the level left
Procedure, shortened: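 Spleen weight was used as an index of systemic inflammation. Rats had intrarectal DNBS (15 mg/0.25 mL 50% ethanol) and 6 days of intragastric dosing: 1 mg/kg/day in 1% methylcellulose, or 12.5–50 mg/kg/day in 0.2 mL olive oil. The spleen was weighed at sacrifice and expressed as percent increase versus control, n = 10.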

Rattus norvegicus [13] = test: Anti-inflammatory activity in DNBS-induced Sprague-Dawley rat colitis model assessed as DNBS-induced IL-1beta levels in colon at 12.5 mg/kg/day, ig for 6 days simulatneously with 6 days of DNBS-challenge by ELISA (reference value: 22.3 +/- 2.9 ng/mg); type: functional
Rattus norvegicus [14] = test: Anti-inflammatory activity in DNBS-induced Sprague-Dawley rat colitis model assessed as DNBS-induced IL-1beta levels in colon at 25 mg/kg/day, ig for 6 days simulatneously with 6 days of DNBS-challenge by ELISA (reference value: 22.3 +/- 2.9 ng/mg); type: functional
Rattus norvegicus [15] = test: Anti-inflammatory activity in DNBS-induced Sprague-Dawley rat colitis model assessed as DNBS-induced IL-1beta levels in colon at 50 mg/kg/day, ig for 6 days simulatneously with 6 days of DNBS-challenge by ELISA (reference value: 22.3 +/- 2.9 ng/mg); type: functional
Rattus norvegicus [16] = test: Anti-inflammatory activity in DNBS-induced Sprague-Dawley rat colitis model assessed as DNBS-induced TNFalpha levels in colon at 12.5 mg/kg/day, ig for 6 days simulatneously with 6 days of DNBS-challenge by ELISA (reference value: 5.9 +/- 0.6 pg/mg); type: functional
Rattus norvegicus [17] = test: Anti-inflammatory activity in DNBS-induced Sprague-Dawley rat colitis model assessed as DNBS-induced TNFalpha levels in colon at 50 mg/kg/day, ig for 6 days simulatneously with 6 days of DNBS-challenge by ELISA (reference value: 5.9 +/- 0.6 pg/mg); type: functional

C=C(Cc1ccccc1Cl)C(=O)OCC
Stability [1]: 89.4%
Stability [2]: 83.3%
CC50 at 72 h [3]: > 100 µM
viability at 72 h, 100 µM [4]: 96.6%
inhibition [5]: 33.6%
inhibition (Mus musculus): Active
inhibition [6]: Active
inhibition [7]: Active
inhibition [8]: inactive
Drug metabolism [9]: Metabolite_Detected
Drug metabolism (Duodenum): Metabolite_Detected
Drug metabolism (Jejunum): Metabolite_Detected
Drug metabolism (Liver [10]): Metabolite_Detected
Drug metabolism (Liver [11]): Metabolite_Detected
Activity (Rattus norvegicus [12]): 2.2%
Activity (Rattus norvegicus [13]): 16.4 ng/mg
Activity (Rattus norvegicus [14]): 12.8 ng/mg
Activity (Rattus norvegicus [15]): 6.6 ng/mg
Activity (Rattus norvegicus [16]): 3.5 pg/mg
Activity (Rattus norvegicus [17]): 2.7 pg/mg
